RGS4 block: inhibitors of human RGS4; B-score at 10 µM; HEK293 M3R/RGS4 inducible, Fluo-4 calcium flux; hits give high values; triggered by carbachol at its EC20; 0.45% of 310,000 active; P49798;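 active = B-score, a plate-corrected calcium signal, over three deviations above library mean, with baseline fluorescence within five deviations of library mean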;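 note: RGS4 expression induced by doxycycline in cells with stable M3 receptor; B-score is computed from the integrated fluorescence ratio over baseline after carbachol; higher B-score means a larger calcium signal and so more RGS4 inhibition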
Target sequence (P49798 whole entry, looked up): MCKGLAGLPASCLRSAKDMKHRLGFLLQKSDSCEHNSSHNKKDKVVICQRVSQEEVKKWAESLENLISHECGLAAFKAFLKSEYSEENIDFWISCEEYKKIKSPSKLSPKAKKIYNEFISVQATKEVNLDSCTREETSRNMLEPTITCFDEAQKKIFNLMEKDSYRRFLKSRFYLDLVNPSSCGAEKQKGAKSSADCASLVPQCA
MrgX1 allo act: allosterically activates human MrgX1 receptor signaling | B-score at 10 µM | MrgX1-HEK293, Fluo-4 calcium flux, FDSS; hits give high values | 0.63% of 310,000 active | Q96LB2;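 active = plate-corrected calcium response at least 3 library SD above typical, normal starting fluorescence, not activating the receptor alone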;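 note: compound read alongside a low EC10 to EC30 dose of BAM8-22 agonist; peak minus trough fluorescence over baseline measured at the second addition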
Target sequence (Q96LB2 whole entry, looked up): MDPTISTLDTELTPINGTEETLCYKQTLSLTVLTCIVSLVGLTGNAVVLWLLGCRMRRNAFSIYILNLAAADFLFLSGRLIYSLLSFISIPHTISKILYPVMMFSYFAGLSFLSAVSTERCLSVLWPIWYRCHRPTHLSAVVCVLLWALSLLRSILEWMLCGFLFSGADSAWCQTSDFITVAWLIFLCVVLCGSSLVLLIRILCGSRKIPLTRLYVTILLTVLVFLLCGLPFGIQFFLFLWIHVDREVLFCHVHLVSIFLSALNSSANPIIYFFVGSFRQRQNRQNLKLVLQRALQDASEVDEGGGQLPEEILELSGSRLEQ
RGS4 pot: potentiators or activators of RGS4; B-score at 10 µM; 0.92% of 310,000 active; AID 463111; HEK293 M3R/inducible RGS4, carbachol calcium flux Fluo4; hits give low values;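 active = B-score of the integrated calcium signal more than 4 SD below the library mean, with starting fluorescence not abnormally high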;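 note: negative B-score means reduced calcium response which marks RGS4 activation or potentiation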
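test system = HEK293 cells with stable M3R and inducible RGS4 | schedule = recording 10 s baseline at 1 Hz, 100 s post-agonist | technique = Fluo4-AM (2 µM) calcium-flux fluorescence, kinetic read | measure = Agonist-evoked peak-minus-minimum fluorescence over baseline, integrated ratio, B score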
MrgX1 agonist: human MrgX1 receptor agonism, primary screen | Q96LB2 | MrgX1-HEK293 cells, Fluo-4 calcium fluorescence, agonist mode; hits give high values | B-score at 10 µM | 0.44% of 310,000 active | AID 588627;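 active = calcium response B-score plate-corrected fluorescence ratio at least 3 library SD, with starting fluorescence B-score inside 5 SD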
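Assay system: stable human MrgX1 HEK293 cell line. Quantity: 15,000 cells per well. Schedule: cells plated overnight, dye loaded 0.5 h 37 °C, 0.5 h room temperature. Detection: Fluo-4 NW calcium-flux fluorescence, kinetic read. Read-out basis: peak-minus-minimum fluorescence over baseline, converted to B scores. Control set: positive and negative control wells on each plate.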
MrgX1 antag: human MrgX1 receptor antagonism, primary screen; Q96LB2; MRGX1-HEK293 calcium flux, Fluo-4, BAM8-22 antagonism; hits give low values; B-score at 10 µM; 1.3% of 310,000 active; AID 588676;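 active = calcium-response B-score plate-corrected more than 3 library SD below zero, starting fluorescence within 5 deviations, no agonist response on first addition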;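 note: peak minus trough fluorescence over baseline after final BAM8-22 challenge near maximal dose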
MrgX1 ant reconf: confirmation of human MrgX1 receptor antagonists | shares compounds with MrgX1 antag | MrgX1-HEK293, BAM8-22 calcium flux, Fluo-4; hits give low values | remaining BAM8-22 calcium response % of control (hits give low values), % at 10 µM | 19% of 2,300 active;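 active = remaining agonist calcium response no higher than 100% minus 3 SD of agonist-only control wells, with starting fluorescence near control levels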;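 note: agonist BAM8-22 given at a near maximal EC90 to ECmax level; peak minus minimum fluorescence divided by baseline after agonist addition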
HEK293 Ca flux: MrgX1 antagonist counter-screen hit in parental HEK293 cells; Fluo-4 calcium fluorescence, FDSS; fluorescence ratio F(max-min)/F0 at 10 µM; shares compounds with MrgX1 antag; 2% of 4,000 active; AID 624111;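 active = duplicate-averaged calcium fluorescence ratio at least three times the standard deviation of buffer wells, a nonspecific response in parental cells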
HEK293 Ca counter: MrgX1 allosteric activator counter-screen hit in parental HEK293 cells; shares compounds with MrgX1 antag; AID 624114; parental HEK293 calcium flux, Fluo-4 fluorescence ratio; hits give high values; fluorescence ratio F(max-min)/F0 at 10 µM; 0.4% of 4,000 active;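 active = calcium fluorescence ratio, averaged over duplicates, at least 3 SD of the buffer-well ratio, meaning a nonspecific response in receptor-free cells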;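 note: untransfected parental HEK293 lacking MrgX1 used as counterscreen for MrgX1 allosteric activators; fluorescence change taken during the second addition on a kinetic imager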
HEK293 Ca cntr2: MrgX1 activator counter-screen hit in parental HEK293 cells; shares compounds with MrgX1 antag; Fluo-4 calcium fluorescence (FDSS); hits give high values; fluorescence ratio F(max-min)/F0 at 10 µM; 8.7% of 4,000 active;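 active = calcium fluorescence ratio at least three times the spread of buffer wells, meaning a non-specific response in parental cells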
The depositor's hits bear a star; i = inactive; x = no result given. Only some compounds are listed: those with a hit (about 3.5% of all), similar ones and a draw of the others.

SMILES	RGS4 block	MrgX1 allo act	RGS4 pot	MrgX1 agonist	MrgX1 antag	MrgX1 ant reconf	HEK293 Ca flux	HEK293 Ca counter	HEK293 Ca cntr2
O=C1CC(=O)N(CCc2ccccc2)C(=O)N1CCc1ccccc1	i	i	i	i	-11.4*	79.4%*	i	i	i
Cc1cc(C)c2nc(SCC(=O)NCC3CCCO3)c(C#N)cc2c1 (stereo not given)	i	i	i	i	i	x	x	x	x
CC(/C=N\NC(=O)Cn1c(C)nc2ccccc21)=C\c1ccccc1	i	i	i	i	-11*	i	i	i	i
COc1ccc(N2C(=O)CS/C2=N\C(=S)Nc2ccccc2)cc1	i	i	i	i	i	x	x	x	x
COc1cc(C2C(C#N)=C(N)Oc3cc(O)ccc32)cc(OC)c1OC (stereo not given)	i	i	i	i	i	x	x	x	x
NC(=S)N/N=C1\CCOc2ccc(F)cc21	i	i	i	i	i	x	x	x	x
Cc1noc(C)c1CSc1ncnc2ccccc12	i	i	i	i	-7.66*	i	i	i	i
Cc1ccccc1CSc1nnc(-c2cccs2)n1Cc1ccco1	i	i	i	i	i	x	x	x	x
CCC1S/C(=N/N=C/c2ccco2)N(Cc2ccc(F)cc2)C1=O (stereo not given)	i	i	i	i	i	x	x	x	x
CCN1C(=NCC(C)C)N[C@@H](c2cccc(F)c2)C(C(=O)OC)=C1C	i	i	i	i	i	x	x	x	x
c1coc(C2Nc3ccccc3-c3nc4ccccc4n32)c1 (stereo not given)	i	i	i	i	-6.32*	i	i	i	i
CC(=O)c1ccccc1C(=O)N(C)C1CCCN(Cc2ccccc2F)C1 (stereo not given)	i	i	i	i	-4.85*	i	i	i	45.1*
COc1ccc(/C=C/c2nc(-c3ccccc3O)n[nH]2)cc1	i	i	i	i	i	x	x	x	x
COc1ccc(CC(=O)NCc2cccs2)cc1	i	i	i	i	-6.62*	i	i	i	i
CCN(CC#CCC1(O)c2ccccc2-c2ccccc21)CCO	i	i	i	i	i	x	x	x	x
CC(=O)c1sc(NC(=O)COc2ccc(Cl)cc2Cl)nc1C	i	i	i	i	-4.74*	i	i	i	i
Cc1ccc(S(=O)(=O)N(C)C)cc1NC(=O)Cn1c(CN2CCOCC2)nc2ccccc2c1=O	i	i	i	i	-4.95*	i	i	i	i
COCCN1C(=O)/C(=C/c2ccc(N3CCCC3)cc2)SC1=S	i	i	i	i	-12*	i	i	i	i
O=C(Cn1nnc(-c2ccc(CN3CCOCC3)cc2)n1)N1CCCc2ccccc21	i	i	i	i	i	x	x	x	x
COc1ccc(S(=O)(=O)N2CCN(C(=O)NCc3ccc(OC)c(OC)c3)CC2)cc1	i	i	i	i	i	x	x	x	x
CCN(CC)c1ccc(N=Cc2ccc(N(CC)CC)cc2O)cc1	i	i	i	i	-8.15*	i	0.238*	i	46.2*
Cc1cccc(-n2ccnc2SCC(=O)Nc2nnc(C)s2)c1	i	i	i	i	-7.72*	i	i	i	i
C=CCSc1nc(N)c(C(=O)Nc2ccccc2)cc1C#N	i	i	i	i	i	x	x	x	x
Cc1ccc(CCNC(=O)c2cc(-c3ccncc3)nc3ccc(S(=O)(=O)N4CCOCC4)cc23)cc1	i	i	i	i	i	x	x	x	x
O=C(Cc1c(F)cccc1Cl)Nc1ccon1	i	i	i	i	-6.49*	i	i	i	i
SMILES	RGS4 block	MrgX1 allo act	RGS4 pot	MrgX1 agonist	MrgX1 antag	MrgX1 ant reconf	HEK293 Ca flux	HEK293 Ca counter	HEK293 Ca cntr2
CN(C)CC#CCC(O)(c1ccccc1)C1CCCCC1 (stereo not given)	i	i	i	i	i	x	x	x	x
CCCCCCCCCCOC(=O)Cn1c(COc2ccccc2)[n+](C)c2ccccc21	i	i	-9.26*	i	-9.99*	i	i	i	i
COc1ccc(NC(=O)CN(C)C(=O)c2ccc(-c3ccccc3Cl)o2)cc1	i	i	i	i	-4.72*	i	i	i	i
Nc1ncn(C2O[C@H](CO)[C@@H](O)[C@H]2O)c(=O)n1 (stereo not given in full)	x	i	x	i	i	x	x	x	x
CCOc1ccccc1NC(=O)C(=O)CC(=O)c1ccc(OC)cc1	i	i	i	i	i	x	x	x	x
O=C(NCc1ccncc1)c1ccc(Br)cc1	i	i	i	i	i	x	x	x	x
Cc1nnnn1-c1ccc(CC(=O)O)cc1	i	i	i	i	-7.12*	i	i	i	i
COc1ccccc1NC(=O)c1oc2ccccc2c1NC(=O)c1ccco1	i	i	i	i	-5.17*	77.1%*	i	i	i
CCc1ccccc1NC(=S)Nn1cnnc1	i	i	i	i	i	x	x	x	x
C=C1c2ccccc2NC(=O)N1c1ccc(C)cc1	i	i	i	i	-8.69*	i	i	i	i
Clc1cnc(Nc2cccnc2)c(Cl)c1	i	i	i	i	i	x	x	x	x
O=C1c2ccccc2C(Nc2ccc(S(=O)(=O)N3CCCCC3)cc2)N1Cc1ccco1 (stereo not given)	i	i	i	i	-7.85*	i	i	i	i
O=C(CC1C(=O)NC2CCCCC2N1C(=O)c1ccc(F)cc1)Nc1ccccc1 (stereo not given)	i	i	i	i	-4.78*	i	i	i	i

Screening results (PubChem)
